Measurements published in ChEMBL document CHEMBL4020842, “Discovery of N1-(4-((7-Cyclopentyl-6-(dimethylcarbamoyl)-7 H-pyrrolo[2,3- d]pyrimidin-2-yl)amino)phenyl)- N8-hydroxyoctanediamide as a Novel Inhibitor Targeting Cyclin-dependent Kinase 4/9 (CDK4/9) and Histone Deacetlyase1 (HDAC1) against Malignant Cancer” (J Med Chem, 2018).
Activity calls are given as the source filed them. The calls are words filed in the database; no cut-off is given here.

Experiments:
[1] = system: A549; assay: Induction of apoptosis in human A549 cells assessed as live cells at 10 uM after 48 hrs by annexin V-FITC/propidium iodide staining based flow cytometry (reference value: 92.7%); assay type: functional
[2] = system: MDA-MB-231; assay: Cytotoxicity against human MDA-MB-231 cells assessed as reduction in cell viability after 72 hrs by CCK8 assay; assay type: functional, cell-based; conditions: MDA-MB-231, 72 h
[3] = system: A549; assay: Cell cycle arrest in human A549 cells assessed as accumulation at G2 phase at 2.5 to 10 uM after 24 hrs by propidium iodide staining based flow cytometry; assay type: functional
Method in brief: (§1)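 Cells were exposed for 24 h to a range of concentrations (625 nM, 2.5 and 10 µM), with DMSO vehicle as control. They were then stained with propidium iodide and analysed by flow cytometry to obtain the percentages of cells in G0/G1, S and G2 phases.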

[4] = system: A549; assay: Cell cycle arrest in human A549 cells assessed as accumulation at G0/G1 phase at 625 nM after 24 hrs by propidium iodide staining based flow cytometry; assay type: functional; method in brief: as §1
[5] = system: Mus musculus; assay: Downregulation of phosphorylated Rb level in tumor of Balb/c mouse implanted with mouse Fluc-labeled 4T1 cells at 90 to 130 mg/kg, po administered via gavage daily for 18 days by immunohistochemical analysis; assay type: functional, organism-based
Method in brief: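 4T1 cells were labeled with firefly luciferase by lentiviral transduction and implanted orthotopically into the mammary fat pads of 6−8-week-old female BALB/c mice. Dosing by oral gavage began once tumors averaged 100 mm3, at 90 and 130 mg/kg. p-Rb in tumors was assessed by immunohistochemistry.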

[6] = system: MDA-MB-231; assay: Cell cycle arrest in human MDA-MB-231 cells assessed as accumulation at G2 phase at 2.5 to 10 uM after 24 hrs by propidium iodide staining based flow cytometry; assay type: functional; method in brief: as §1
[7] = system: A549; assay: Downregulation of Cyclin-D1 protein expression in human A549 cells after 48 hrs by Western blot method; assay type: functional, cell-based
Method in brief: (§2)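 Treated cells were lysed and CDK4 and cyclin D1 protein levels were assessed by Western blot.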

[8] = system: NCI-H460; assay: Downregulation of Cyclin-D1 protein expression in human NCI-H460 cells after 48 hrs by Western blot method; assay type: functional, cell-based; method in brief: as §2
[9] = Oral bioavailability in Sprague-Dawley rat at 20 mg/kg administered as single dose by HPLC analysis; assay type: ADME, organism-based; conditions: in vivo
[10] = target: T1, Histone deacetylase 1 (Homo sapiens, UniProt Q13547); assay: Inhibition of HDAC1 in human NCI-H460 cells assessed as increase in p53 phosphorylation at Ser15 residue at 1 to 5 uM after 48 hrs by Western blot method; assay type: cell-based
T1 sequence (Q13547 whole entry): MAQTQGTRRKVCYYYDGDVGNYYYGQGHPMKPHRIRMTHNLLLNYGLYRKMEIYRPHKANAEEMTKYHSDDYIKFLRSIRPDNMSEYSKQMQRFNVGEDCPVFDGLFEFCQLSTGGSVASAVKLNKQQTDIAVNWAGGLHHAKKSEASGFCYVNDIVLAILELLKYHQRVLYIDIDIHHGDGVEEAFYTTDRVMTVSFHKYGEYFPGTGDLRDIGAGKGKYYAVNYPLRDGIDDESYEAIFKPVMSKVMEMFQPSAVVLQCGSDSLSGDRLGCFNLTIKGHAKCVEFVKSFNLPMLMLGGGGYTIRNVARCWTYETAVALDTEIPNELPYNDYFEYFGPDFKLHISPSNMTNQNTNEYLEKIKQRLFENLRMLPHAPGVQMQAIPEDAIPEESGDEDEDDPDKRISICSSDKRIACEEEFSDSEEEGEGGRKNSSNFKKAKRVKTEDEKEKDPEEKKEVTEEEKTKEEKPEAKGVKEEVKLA

[11] = system: NCI-H460; assay: Induction of apoptosis in human NCI-H460 cells assessed as late apoptotic cells at 5 uM after 48 hrs by annexin V-FITC/propidium iodide staining based flow cytometry (reference value: 1.29%); assay type: functional
[12] = target: T1, Histone deacetylase 1; assay: Inhibition of HDAC1 in human Hep3B cells assessed as increase in p53 phosphorylation at Ser15 residue at 1 to 5 uM after 48 hrs by Western blot method; assay type: cell-based
[13] = system: HepG2; assay: Induction of apoptosis in human HepG2 cells assessed as necrotic cells at 1 uM after 48 hrs by annexin V-FITC/propidium iodide staining based flow cytometry (reference value: 2.32%); assay type: functional
[14] = target: Vascular endothelial growth factor receptor 3 (Homo sapiens, UniProt P35916); assay: Inhibition of recombinant human N-terminal GST-tagged FLT4 (800-end residues) expressed in baculovirus infected sf21 cells
Sequence of Vascular endothelial growth factor receptor 3 (P35916 whole entry): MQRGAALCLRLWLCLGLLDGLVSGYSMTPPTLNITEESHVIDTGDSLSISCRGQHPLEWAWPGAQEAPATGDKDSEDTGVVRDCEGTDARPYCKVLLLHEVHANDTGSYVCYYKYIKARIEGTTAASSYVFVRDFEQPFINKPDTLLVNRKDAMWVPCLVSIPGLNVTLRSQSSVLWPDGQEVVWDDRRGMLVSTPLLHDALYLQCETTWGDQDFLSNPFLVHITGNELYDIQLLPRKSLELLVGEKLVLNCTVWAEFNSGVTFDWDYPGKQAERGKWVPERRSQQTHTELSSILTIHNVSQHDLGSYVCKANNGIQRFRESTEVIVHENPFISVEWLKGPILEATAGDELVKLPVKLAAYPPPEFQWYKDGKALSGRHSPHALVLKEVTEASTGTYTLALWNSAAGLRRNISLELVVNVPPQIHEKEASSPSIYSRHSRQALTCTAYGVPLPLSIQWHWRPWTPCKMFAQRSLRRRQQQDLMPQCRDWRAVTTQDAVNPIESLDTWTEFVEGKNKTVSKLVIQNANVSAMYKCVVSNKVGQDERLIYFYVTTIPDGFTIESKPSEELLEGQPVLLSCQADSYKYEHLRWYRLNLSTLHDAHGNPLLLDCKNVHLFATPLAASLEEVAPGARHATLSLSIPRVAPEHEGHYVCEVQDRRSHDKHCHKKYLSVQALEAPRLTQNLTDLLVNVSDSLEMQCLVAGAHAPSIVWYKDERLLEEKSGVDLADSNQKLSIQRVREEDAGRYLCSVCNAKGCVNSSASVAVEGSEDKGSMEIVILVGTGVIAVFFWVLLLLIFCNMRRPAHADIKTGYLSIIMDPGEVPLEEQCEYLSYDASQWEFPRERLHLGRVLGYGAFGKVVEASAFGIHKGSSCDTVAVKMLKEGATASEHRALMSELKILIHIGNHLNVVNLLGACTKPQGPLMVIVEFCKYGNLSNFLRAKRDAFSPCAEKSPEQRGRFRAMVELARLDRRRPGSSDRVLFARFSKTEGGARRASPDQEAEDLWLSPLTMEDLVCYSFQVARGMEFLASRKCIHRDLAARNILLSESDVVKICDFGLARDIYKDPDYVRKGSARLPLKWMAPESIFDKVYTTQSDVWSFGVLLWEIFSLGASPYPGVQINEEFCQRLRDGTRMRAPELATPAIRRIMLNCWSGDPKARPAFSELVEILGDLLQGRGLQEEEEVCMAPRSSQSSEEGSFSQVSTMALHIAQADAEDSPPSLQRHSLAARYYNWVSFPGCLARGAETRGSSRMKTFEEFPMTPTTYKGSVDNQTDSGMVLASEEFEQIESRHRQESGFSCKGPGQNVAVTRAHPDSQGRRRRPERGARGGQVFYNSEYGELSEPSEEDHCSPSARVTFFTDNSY

[15] = system: Hep 3B2; assay: Induction of apoptosis in human Hep3B cells assessed as live cells at 10 uM after 48 hrs by annexin V-FITC/propidium iodide staining based flow cytometry (reference value: 97.9%); assay type: functional
[16] = target: T1, Histone deacetylase 1; assay: Inhibition of HDAC1 in human Hep3B cells assessed as increase in acetylated-histone H3 level at 1 to 5 uM after 48 hrs by Western blot method; assay type: cell-based
[17] = Bioavailability in Sprague-Dawley rat at 20 mg/kg, ip administered as single dose by HPLC analysis; assay type: ADME, organism-based; conditions: in vivo
[18] = system: Rattus norvegicus; assay: Apparent volume of distribution at steady state in Sprague-Dawley rat at 20 mg/kg, po administered as single dose by HPLC analysis; assay type: ADME, organism-based; conditions: in vivo
[19] = system: HepG2; assay: Induction of apoptosis in human HepG2 cells assessed as late apoptotic cells at 5 uM after 48 hrs by annexin V-FITC/propidium iodide staining based flow cytometry (reference value: 0.64%); assay type: functional
[20] = system: NCI-H460; assay: Induction of apoptosis in human NCI-H460 cells assessed as early apoptotic cells at 10 uM after 48 hrs by annexin V-FITC/propidium iodide staining based flow cytometry (reference value: 0.11%); assay type: functional
[21] = system: A549; assay: Induction of apoptosis in human A549 cells assessed as live cells at 1 uM after 48 hrs by annexin V-FITC/propidium iodide staining based flow cytometry (reference value: 92.7%); assay type: functional
[22] = system: Hep 3B2; assay: Cell cycle arrest in human Hep3B cells assessed as decrease in S-phase at 625 nM after 24 hrs by propidium iodide staining based flow cytometry; assay type: functional; method in brief: as §1
[23] = target: LIM domain kinase 1 (Homo sapiens, UniProt P53667); assay: Inhibition of recombinant human N-terminal His6-tagged LIMK1 (285 to 638 residues) expressed in baculovirus infected sf21 cells
Sequence of LIM domain kinase 1 (P53667 whole entry, the tested form may be a part): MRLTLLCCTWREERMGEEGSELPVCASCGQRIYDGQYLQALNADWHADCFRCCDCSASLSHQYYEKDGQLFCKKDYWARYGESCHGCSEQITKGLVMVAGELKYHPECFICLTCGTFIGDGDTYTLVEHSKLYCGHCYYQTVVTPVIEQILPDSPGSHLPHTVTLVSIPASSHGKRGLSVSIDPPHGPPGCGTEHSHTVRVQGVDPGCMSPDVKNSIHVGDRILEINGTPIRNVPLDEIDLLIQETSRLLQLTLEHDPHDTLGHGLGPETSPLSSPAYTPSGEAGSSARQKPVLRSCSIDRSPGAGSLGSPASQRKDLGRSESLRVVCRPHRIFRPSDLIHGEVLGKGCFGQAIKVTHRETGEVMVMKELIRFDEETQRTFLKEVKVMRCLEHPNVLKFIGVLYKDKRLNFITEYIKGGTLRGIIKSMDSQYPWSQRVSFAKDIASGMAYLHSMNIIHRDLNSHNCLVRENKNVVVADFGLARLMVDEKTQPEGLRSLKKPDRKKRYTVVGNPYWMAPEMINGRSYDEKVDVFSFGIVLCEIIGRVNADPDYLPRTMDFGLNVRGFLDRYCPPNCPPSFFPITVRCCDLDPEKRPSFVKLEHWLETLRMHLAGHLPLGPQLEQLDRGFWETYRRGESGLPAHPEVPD

[24] = system: T47D; assay: Induction of apoptosis in human T47D cells assessed as reduction in Bcl2 protein expression after 48 hrs by Western blot method; assay type: functional, cell-based
Method in brief: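 Cells were treated with or without test agent, alongside a control, for 48h. They were then lysed and analysed by Western blot for Bcl-2 protein and cleaved caspase 3.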

[25] = Tmax in Sprague-Dawley rat at 20 mg/kg, po administered as single dose by HPLC analysis; assay type: ADME, organism-based; conditions: in vivo
[26] = target: T1, Histone deacetylase 1; assay: Inhibition of HDAC1 in human HepG2 cells assessed as increase in acetylated-histone H3 level at 1 to 5 uM after 48 hrs by Western blot method; assay type: cell-based
[27] = Cmax in Sprague-Dawley rat at 20 mg/kg, po administered as single dose by HPLC analysis; assay type: ADME, organism-based; design: dose 20 mg/kg, route oral; conditions: in vivo
[28] = system: A549; assay: Induction of apoptosis in human A549 cells assessed as late apoptotic cells at 10 uM after 48 hrs by annexin V-FITC/propidium iodide staining based flow cytometry (reference value: 0.88%); assay type: functional
[29] = target: T1, Histone deacetylase 1; assay: Inhibition of HDAC1 in human NCI-H460 cells assessed as increase in acetylated-histone H3 level at 1 to 5 uM after 48 hrs by Western blot method; assay type: cell-based
[30] = system: MDA-MB-231; assay: Induction of apoptosis in human MDA-MB-231 cells assessed as early apoptotic cells at 10 uM after 48 hrs by annexin V-FITC/propidium iodide staining based flow cytometry (reference value: 0.4%); assay type: functional
[31] = system: NCI-H460; assay: Induction of apoptosis in human NCI-H460 cells after 48 hrs by annexin V-FITC/propidium iodide staining based flow cytometry; assay type: functional, cell-based
[32] = system: MDA-MB-231; assay: Cell cycle arrest in human MDA-MB-231 cells assessed as accumulation at G0/G1 phase at 625 nM after 24 hrs by propidium iodide staining based flow cytometry; assay type: functional; method in brief: as §1
[33] = system: MDA-MB-231; assay: Induction of apoptosis in human MDA-MB-231 cells assessed as late apoptotic cells at 5 uM after 48 hrs by annexin V-FITC/propidium iodide staining based flow cytometry (reference value: 1.53%); assay type: functional
[34] = system: T47D; assay: Induction of apoptosis in human T47D cells after 48 hrs by annexin V-FITC/propidium iodide staining based flow cytometry; assay type: functional, cell-based

bioavailability [9]: 18.4% | inhibition [10]: Active | inhibition [12]: Active | IC50 [14]: 0.043 µM | inhibition [16]: Active | bioavailability [17]: 34.7% | Vdss(app) [18]: 431.52 L/kg | IC50 [23]: 0.044 µM | Tmax [25]: 1.8 h | inhibition [26]: Active | Cmax [27]: 137 ng/mL | inhibition [29]: Active
Compound: CN(C)C(=O)c1cc2cnc(Nc3ccc(NC(=O)CCCCCCC(=O)NO)cc3)nc2n1C1CCCC1
Activity [1]: 59.8% | IC50 [2]: 1.86 µM | Activity [3]: Active | Activity [4]: Active | Activity [5]: Active | Activity [6]: Active | Activity [7]: Dose-dependent effect | Activity [8]: Dose-dependent effect | Activity [11]: 5.38% | Activity [13]: 3.95% | Activity [15]: 72.8% | Activity [19]: 11.1% | Activity [20]: 3.95% | Activity [21]: 90.9% | Activity [22]: Active | Activity [24]: Active | Activity [28]: 27.7% | Activity [30]: 5.09% | Activity [31]: Dose-dependent effect | Activity [32]: Active | Activity [33]: 5.76% | Activity [34]: Dose-dependent effect
